Active and inactive are the calls of the source. No cut-off for these calls is given here.
Legend:
Homo sapiens [1] = species: Homo sapiens; experiment: Selectivity index, ratio of pKi for displacement of [3H]2-BFI from imidazoline I2 receptor in post-mortem human brain frontal cortex membrane to pKi for displacement of [3H]-RX821002 from adrenergic alpha 2 receptor in post-mortem human brain frontal cortex membrane; assay type: cell membranes
[2] = Solubility of compound at pH 1.13; assay type: physicochemical; conditions: buffer
Summary of the method: (§1)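 Solubility was measured at pH 1.13, 4.61 and 6.97, simulating gastric and intestinal fluids, and classed by European Pharmacopoeia terms.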

[3] = Solubility of compound at pH 4.61; assay type: physicochemical; conditions: buffer; summary of the method: as §1
[4] = Microsomal stability in mouse liver microsomes assessed as parent compound remaining after 60 mins; assay type: ADME, Microsome; conditions: read-out: Stabilty
Summary of the method: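 Human and mouse microsomes, incubation for 60 min, with percentage of parent compound remaining reported.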

Cytochrome P450 2C19 = Cytochrome P450 2C19 (Homo sapiens, UniProt P33261); experiment: Inhibition of CYP2C19 (unknown origin) at 10 uM; assay type: ADME
Summary of the method: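 Recombinant human CYP1A2, CYP2C9, CYP2C19, CYP2D6 and CYP3A4 (7-BFC or DBF as probe) were tested with probe substances and fluorescent detection, with test compound at 10 μM.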

NCI-H460 = experiment: Cytotoxicity against human NCI-H460 cells at 100 uM by real time IncuCyte proliferation assay; assay type: cell-based; conditions: nci-h460, 100 µM
Summary of the method: (§2)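 Adherent lines (LN-229, Capan-1, HCT-116, NCI-H460) seeded at 500–1500 cells/well and treated after overnight attachment. Suspension lines (HL-60, K-562, Z-138, DND-41) seeded at 2500–5500 cells/well directly with compound. Highest concentration 100 μM; proliferation tracked by real-time IncuCyte imaging over 72 h at 37 °C.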

K562 = experiment: Cytotoxicity against human K562 cells at 100 uM by real time IncuCyte proliferation assay; assay type: cell-based; conditions: k562, 100 µM; summary of the method: as §2
Mus musculus [5] = experiment: Neuroprotection in naive mouse assessed as reduction in hippocampal FADD protein level at 50 mg/kg, ip by Western blot analysis relative to control; assay type: functional; set-up: scale not given: the % may be the effect or the level left
Summary of the method: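 Adult naive CD-1 mice received one i.p. dose (n = 7) or saline vehicle (2 ml/kg, n = 6) and were killed 1 h later. Hippocampal protein (40 µg) was run on 10% SDS-PAGE, blotted to nitrocellulose and probed with anti-FADD, then ECL. Band IOD densitometry was expressed as % of same-gel vehicle controls, averaged over 2–4 gels per sample.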

Mus musculus [6] = experiment: Antialzheimer activity in 5xFAD transgenic Alzheimer disease mouse model assessed as decrease in iNOS expression at 1 mg/kg/day by Western blot analysis
[7] = Displacement of [3H]2-BFI from imidazoline I2 receptor low affinity site in Swiss mouse brain cerebral cortex membrane measured after 45 mins by liquid scintillation counting spectrometry
[8] = Displacement of [3H]2-BFI from imidazoline I2 receptor in post-mortem human brain frontal cortex membrane one site model measured after 45 mins by liquid scintillation counting spectrometry
Homo sapiens [9] = species: Homo sapiens; experiment: Displacement of [3H]2-BFI from imidazoline I2 receptor in post-mortem human brain frontal cortex membrane assessed as occupancy at high affinity site measured after 45 mins by liquid scintillation counting spectrometry

Cytochrome P450 2C19, sequence (P33261 whole entry): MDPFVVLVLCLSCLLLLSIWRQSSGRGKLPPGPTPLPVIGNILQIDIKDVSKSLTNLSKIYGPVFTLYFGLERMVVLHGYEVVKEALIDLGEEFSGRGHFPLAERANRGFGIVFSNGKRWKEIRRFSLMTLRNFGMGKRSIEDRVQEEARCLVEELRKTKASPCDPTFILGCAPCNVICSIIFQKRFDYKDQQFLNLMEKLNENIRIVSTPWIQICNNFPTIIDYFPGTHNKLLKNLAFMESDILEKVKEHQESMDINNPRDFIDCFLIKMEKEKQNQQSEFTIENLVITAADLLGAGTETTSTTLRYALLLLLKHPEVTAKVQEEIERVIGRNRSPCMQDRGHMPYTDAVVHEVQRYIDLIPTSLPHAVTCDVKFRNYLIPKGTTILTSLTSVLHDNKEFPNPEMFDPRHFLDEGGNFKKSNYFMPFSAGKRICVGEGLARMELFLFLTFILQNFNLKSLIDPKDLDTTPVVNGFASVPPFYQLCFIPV

## Cl.c1ccc2oc(-c3ncc[nH]3)cc2c1
Homo sapiens [1]
  Selectivity Index: 3090
[2]
  solubility: Soluble
[3]
  solubility: Soluble
[4]
  remaining at 1 h: 36%
Cytochrome P450 2C19
  inhibition (INH): Not Active
NCI-H460
  Activity: Non-Toxic
K562
  Activity: Non-Toxic
Mus musculus [5]
  Activity: 34%
Mus musculus [6]
  Activity: Active
[7]
  pKi: 6
[8]
  pKi: 6.67
Homo sapiens [9]
  Activity: 34%
